# TRPC4 block: TRPC4 (mouse) channel inhibition | Q9QUQ5 | HEK293 TRPC4beta/mu-opioid, DAMGO-evoked Fluo4 calcium flux; hits give low values | B-score at 10 µM | 300,000 tested, 0.39% active | AID 2247;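 active = B-score over 3 SD under the library average, no early fluorescence shift, positive overall ratio signal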
#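 Assay system: HEK293 cells with stable TRPC4beta plus mu-opioid receptor expression. Dosing: single dose. Measured by: Fluo4 Ca2+ flux fluorescence. Also added: DAMGO in two steps, submaximal then maximal. Read-out: B score from integrated Fluo4 fluorescence ratio.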
# Kir21 block: Kir2.1 (mouse) channel inhibition | HEK293-Kir2.1, FluxOR thallium flux fluorescence; hits give low values | 310,000 tested, 0.85% active | B-score at 10 µM;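 active = fluorescence ratio B-score at or below minus 3 SD of library scores, with starting-brightness B-score within 2 SD, cut at about -4.2 in these data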;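 also: channel flux triggered by added potassium and thallium sulfate stimulus; B-score of peak minus minimum fluorescence over baseline after thallium stimulus; more negative B-score means stronger Kir2.1 block with less thallium influx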
# TRPC4 PAM: TRPC4 (mouse) allosteric potentiation | B-score at 10 µM | 310,000 tested, 0.42% active | HEK293 TRPC4beta/mu-opioid, DAMGO EC20, Fluo-4 Ca2+ flux; hits give high values;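 active = B-score of calcium response area above 5 SD of library B-scores, with initial fluorescence ratio within 5 SD of library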;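 also: B-score of integrated fluorescence ratio over time as area under calcium response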
# TRPC4 agonist: opens the mouse TRPC4 cation channel; Q9QUQ5; B-score at 10 µM; HEK293 TRPC4beta/mu-opioid, Fluo4 calcium fluorescence; hits give high values; 310,000 tested, 0.49% active;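 active = B-score above 5 SD of library B-scores, and initial fluorescence ratio not above library mean plus 5 SD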;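 also: positive B-score marks a calcium rise read as TRPC4 activation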
#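 Material: TRPC4beta and mu-opioid receptor HEK293 stable cells | Incubation: 45 min room-temperature Fluo4 loading, 110 s read | Detection: Kinetic Fluo4 calcium fluorescence | Measure: Integrated baseline-normalised fluorescence ratio, converted to per-well B score | Benchmarks: Low control buffer alone, high control maximal DAMGO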
# TRPC6 inhibitor: mouse TRPC6 channel inhibition; HEK293-TRPC6, membrane potential dye, ACh-evoked depolarization; hits give low values; Q61143; 310,000 tested, 1.1% active; B-score at 10 µM; AID 2553;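 active = B-score under library mean minus 3 SD, initial fluorescence not abnormally high, positive integrated signal ratio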;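 also: B-score derived from integrated fluorescence ratio over the kinetic read; more negative B-score means stronger inhibition of depolarization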
# Target sequence (Q61143 whole entry, looked up): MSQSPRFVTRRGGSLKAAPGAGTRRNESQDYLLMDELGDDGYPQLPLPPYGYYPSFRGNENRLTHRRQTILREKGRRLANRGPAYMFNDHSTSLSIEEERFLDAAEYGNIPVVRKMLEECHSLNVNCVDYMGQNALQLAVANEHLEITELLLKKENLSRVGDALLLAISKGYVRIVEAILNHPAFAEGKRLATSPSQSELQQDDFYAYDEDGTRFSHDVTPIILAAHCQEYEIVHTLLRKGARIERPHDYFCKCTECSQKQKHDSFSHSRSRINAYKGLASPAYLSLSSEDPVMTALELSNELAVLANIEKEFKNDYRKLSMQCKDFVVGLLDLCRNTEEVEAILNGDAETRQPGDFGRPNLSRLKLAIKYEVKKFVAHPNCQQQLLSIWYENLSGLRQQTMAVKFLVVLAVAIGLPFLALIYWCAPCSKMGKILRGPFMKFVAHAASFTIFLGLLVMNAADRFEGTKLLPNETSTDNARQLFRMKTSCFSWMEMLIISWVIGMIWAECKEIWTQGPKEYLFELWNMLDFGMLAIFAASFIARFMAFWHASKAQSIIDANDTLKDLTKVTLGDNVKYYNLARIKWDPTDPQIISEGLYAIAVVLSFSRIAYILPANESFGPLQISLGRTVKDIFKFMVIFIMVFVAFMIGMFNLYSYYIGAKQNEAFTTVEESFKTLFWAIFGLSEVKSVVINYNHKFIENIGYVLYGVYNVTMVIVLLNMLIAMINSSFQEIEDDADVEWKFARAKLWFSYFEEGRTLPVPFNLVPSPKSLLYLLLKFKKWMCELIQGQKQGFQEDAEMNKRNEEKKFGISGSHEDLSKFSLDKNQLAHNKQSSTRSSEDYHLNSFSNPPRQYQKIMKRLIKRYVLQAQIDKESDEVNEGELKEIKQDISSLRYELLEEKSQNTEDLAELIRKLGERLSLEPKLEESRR
# TRPC6 activator: activates the mouse TRPC6 cation channel; HEK293-TRPC6 membrane potential dye fluorescence; hits give high values; B-score at 10 µM; 310,000 tested, 0.13% active; AID 2550;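 active = B-score of the integrated fluorescence ratio above library mean plus 3 SD, and starting fluorescence ratio within library mean plus 5 SD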;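 also: higher score means more depolarization so channel activation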
# hERG inh: counter-screen for Kir2.1 inhibitors: effect on human hERG; shares compounds with Kir21 block; hERG-expressing cells, thallium flux; inhibition, % at 10 µM; 320 tested, 20% active; AID 2236;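 also: host cells are CHO cells stably expressing hERG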
# KCNK9 inh: tests whether Kir2.1 inhibitors also affect human KCNK9. inhibition, % at 10 µM. 320 tested, 5% active. AID 2329. shares compounds with Kir21 block. KCNK9-expressing cells, ion flux inhibition
# Kir21 ephys inh: mouse Kir2.1 inward rectifier channel inhibition; Kir2.1 cells, automated patch-clamp current inhibition; 320 tested, 71% active; inhibition, % at 25 µM; shares compounds with Kir21 block
# TRPC4 spec 2: mouse TRPC4 off-target activity of TRPC6 inhibitors, second screen | AID 2776 | 920 tested, 42% active | inhibition, % at 10 µM | shares compounds with TRPC6 inhibitor | HEK293 TRPC4/MOR, membrane potential dye fluorescence; channel activated by saturating DAMGO dose;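 active = compounds whose fluorescence signal differed from control wells by over 3 SD, either direction, in both duplicate plates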
# TRPC4 spec: selectivity of TRPC6 inhibitors: effect on mouse TRPC4; activity change, negative = inhibition, % at 10 µM; 920 tested, 61% active; AID 2777; HEK293 TRPC4/mu-opioid, membrane potential fluorescence; shares compounds with TRPC6 inhibitor;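 active = rise or fall in signal beyond 3 SD of buffer-only wells in both replicate plates, either sign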;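 also: integrated kinetic ratio of fluorescence range over baseline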
# HEK293 MPD ctr 2-1: second check of TRPC6 inhibitor effects in parental HEK293 cells | signal change vs control, % at 10 µM | shares compounds with TRPC6 inhibitor | 920 tested, 31% active | parental HEK293 membrane potential dye fluorescence; maximal acetylcholine challenge after compound addition | AID 2779;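 active = membrane potential signal moving either way by over 3 SD of the maximum-effect control, in both duplicate plates, meaning non-specific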
# HEK293 MPD ctr-1: parental HEK293 nonspecific activity of TRPC6 inhibitors | shares compounds with TRPC6 inhibitor | 920 tested, 60% active | parental HEK293 membrane potential dye fluorescence | membrane potential signal change, % at 10 µM;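 active = membrane potential signal shifting up or down by more than 3 SD of buffer-only wells, on both duplicate plates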
# HEK293 MPD ctr-2: counter-screen for TRPC6 modulators: effect in parental HEK293 cells; 2,400 tested, 51% active; membrane potential dye fluorescence; shares compounds with TRPC6 inhibitor; membrane potential signal change, % at 10 µM;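 active = membrane potential signal moves up or down beyond 5 SD from buffer-only wells, on both duplicate plates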
# HEK293 MPD ctr 2-2: second counter-screen for TRPC6 modulators: effect in parental HEK293 cells; inhibition, % at 10 µM; AID 488926; shares compounds with TRPC6 inhibitor; membrane potential dye fluorescence; after compound, maximal acetylcholine stimulation; 2,400 tested, 14% active;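 active = membrane potential signal drops by more than 5 SD from the mean control signal, in both duplicate plates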;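 also: plate controls were acetylcholine ECmax control wells for no effect and buffer only wells for full effect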
# TRPC4/MOR mod: tests whether TRPC6 modulators also affect mouse TRPC4. percent change from control (negative = decrease, positive = increase), % at 10 µM. shares compounds with TRPC6 inhibitor. 2,400 tested, 69% active. HEK293 TRPC4/mu-opioid, membrane potential fluorescence. AID 488927;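 active = membrane potential signal moved up or down beyond 5 SD of buffer control wells, in both duplicate plates, actives on both sides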;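 also: plate controls were assay buffer wells for no effect and DAMGO maximal-effect wells for full effect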
# TRPC4/MOR inh 2: mouse TRPC4 off-target activity of TRPC6 modulators, second screen; inhibition, % at 10 µM; 2,400 tested, 55% active; HEK293 TRPC4/mu-opioid, membrane potential dye fluorescence; stimulated with maximal-effect DAMGO; shares compounds with TRPC6 inhibitor;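 active = drop in membrane potential signal beyond 5 SD of the control wells in both duplicate plates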;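 also: TRPC4 counter screen for TRPC6 hits run under conditions tuned for TRPC6 not TRPC4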
# TRPC6 inh conf: confirmation of mouse TRPC6 inhibitors; shares compounds with TRPC6 inhibitor; HEK293-TRPC6, membrane potential dye, ACh-evoked depolarization; inhibition, % at 10 µM; 3,300 tested, 43% active;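 active = fluorescence ratio falls more than 5 SD below the full-stimulation control mean, in both duplicate runs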;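 also: integrated fluorescence ratio of peak minus minimum over baseline after agonist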
# TRPC6 act confirm: mouse TRPC6 activator confirmation | shares compounds with TRPC6 inhibitor | HEK293-TRPC6 membrane potential dye fluorescence, FDSS | activation, % at 10 µM | 2,800 tested, 11% active | AID 488961;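 active = ratio signal rise beyond 5 SD above unstimulated control wells' mean, seen in both duplicate runs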;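 also: plate controls were buffer EC0 wells for no effect and acetylcholine ECmax response for full effect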
# Numbers without * were called inactive; i = inactive; . = no result given. The list is not random: actives were taken first. Their share in the collection is about 2.9%. Unless noted, no rule for the calls is given here.
SMILES,TRPC4 block,Kir21 block,TRPC4 PAM,TRPC4 agonist,TRPC6 inhibitor,TRPC6 activator,TRPC6 inh conf,TRPC6 act confirm,others
CCOC(=O)CCCCCN1C(=O)c2cccc3cccc(c23)C1=O,i,-0.69,i,i,i,i,.,.,
COc1cc(/C=N/NC(=O)CSc2n[nH]c(=O)[nH]c2=O)cc(OC)c1O,i,0.21,i,i,i,i,.,.,
CC(=O)c1c(C)nc(-c2ccc(Cl)cc2)nc1NC(=O)C(C)C,i,0.63,i,i,-6*,i,72%*,.,HEK293 MPD ctr-2=i;HEK293 MPD ctr 2-2=106%*;TRPC4/MOR mod=18%*;TRPC4/MOR inh 2=i
O=C(CNS(=O)(=O)c1ccccc1)NCC(=O)OCc1ccc(Cl)cc1,i,0.98,i,i,i,i,.,.,
O=C(c1ccc([N+](=O)[O-])cc1)N(Cc1ccc(Br)cc1)N1C(=O)CCCC1=O,i,1.1,i,45*,-9.8*,16*,68%*,100%*,HEK293 MPD ctr-2=458%*;HEK293 MPD ctr 2-2=186%*;TRPC4/MOR mod=38%*;TRPC4/MOR inh 2=34%*
O=S(=O)(Cc1cc(Sc2ccc(Cl)cc2)nc(-c2ccccc2)n1)c1ccccc1,i,1.6,i,i,i,i,.,.,
c1ccc(CNc2c3ccccc3nc3ccccc23)cc1,-7*,-8.3*,i,i,-7.8*,i,i,i,hERG inh=70%*;KCNK9 inh=i;Kir21 ephys inh=16%*;TRPC4 spec 2=60%*;TRPC4 spec=-23%*;HEK293 MPD ctr 2-1=45%*;HEK293 MPD ctr-1=-450%*
Cc1cc(C)c2nc(N(CCCN(C)C)C(=O)c3ccc4c(c3)OCCO4)sc2c1,i,-6.4*,i,i,-8.2*,i,i,i,hERG inh=66%*;KCNK9 inh=i;Kir21 ephys inh=i;TRPC4 spec 2=i;TRPC4 spec=i;HEK293 MPD ctr 2-1=i;HEK293 MPD ctr-1=0.4%*
CN(C)c1ccc(C(=O)c2ccc(O)cc2O)cc1,i,4.8,i,i,i,i,.,.,hERG inh=i;KCNK9 inh=i;Kir21 ephys inh=i

# Screening data (PubChem BioAssay)
